Assays:
Klebsiella pneumoniae = assay: Antimicrobial activity against Klebsiella pneumoniae after 18 hrs; format: functional, organism-based
How it was run: (§1)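 Strains grown on Mueller-Hinton agar, then in Mueller-Hinton broth with CaCl₂/MgCl₂ at 37 °C for 18 h. Serially diluted (K. pneumoniae and P. aeruginosa 10^-6, S. aureus 10^-8, S. pneumoniae 10^-4, as cfu/mL) and equilibrated 30 min at 37 °C. Incubated with samples, shaken at 37 °C and 60% humidity for 18 h. Read at OD650. Streptomycin 50 μg/mL control wells.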

Pseudomonas aeruginosa = assay: Antimicrobial activity against Pseudomonas aeruginosa after 18 hrs; format: functional, organism-based; how it was run: as §1
Staphylococcus aureus = assay: Antimicrobial activity against Staphylococcus aureus after 18 hrs; format: functional, organism-based; how it was run: as §1
Streptococcus pneumoniae = assay: Antimicrobial activity against Streptococcus pneumoniae after 18 hrs; format: functional, organism-based; how it was run: as §1
THP-1 = assay: Cytotoxicity against human THP1 cells after 72 hrs by WST-1 assay; format: cell-based; details: THP-1, 72 h
How it was run: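 THP-1 cells kept in RPMI 1640 with 10% FBS, 2 mM L-glutamine, penicillin/streptomycin and 10 μM 2-mercaptoethanol at 37 °C, 5% CO₂. Seeded at 2.5 × 10⁴ cells/well and exposed to samples at 250 μg/mL final for 72 h. WST-1 added for 1–2 h, absorbance read at 450 nm. Controls were 10 μM camptothecin and 0.1% DMSO.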

IC50 (Klebsiella pneumoniae) [µM]	IC50 (Pseudomonas aeruginosa) [µM]	IC50 (Staphylococcus aureus) [µM]	IC50 (Streptococcus pneumoniae) [µM]	Structure (SMILES)	IC50 (THP-1) [µM]
> 500	> 500	12	5	C=C1CC[C@H]2C(C)(C)[C@H](O)CC[C@]2(C)[C@@H]1C[C@@H]1CCC(=C)[C@H](CC/C(C)=C/COC=O)[C@@]1(C)C(=O)O [TRICHOMYCIN A]	> 1000
> 473	> 473	12	6	C=C1CC[C@H]2C(C)(C)[C@H](O)CC[C@]2(C)[C@@H]1C[C@@H]1CCC(=C)[C@H](CC/C(C)=C/CO)[C@@]1(C)C(=O)O [TRICHOMYCIN B]	640

Source: ChEMBL document CHEMBL1158708, “Cerylimycins [corrected] A and B: antibacterial triterpenes from the new species Tricholoma sp. AU1” (J Nat Prod, 2005)
